According to paper PMC3121894 (Journal of molecular biology, 2011):
Like-named read-outs stand apart in the source and are kept apart here. One block for each compound: values may come before it. Where a SMILES comes first, the peptide text is derived from it. The star is where a group is joined. 5FAM = O=C1OC2(c3ccc(O)cc3Oc3cc(O)ccc32)c2ccc(C(=O)*)cc21

Columns and labels:
[1] = system: SRPK1(ΔN); test: Steady-state kinetic phosphorylation assay, SRPK1; type: biochemical; conditions: for Km: substrate SRSF1, pH 7.4, 23° C
Method in brief: (§1)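 His6-tagged kinase (full length, N-terminal deletion, or SID deletion with RRQ linker) from E. coli BL21(DE3), Ni-purified; refolded His6-SRSF1 substrate. Reaction: 50 mM MOPS pH 7.4, 10 mM Mg2+, 1 mg/mL BSA, 23 °C, started with 100 μM 32P-ATP (600-1000 cpm/pmol). Quenched in SDS loading buffer; bands excised and counted. Initial velocities vs total SRSF1 or ATP fit to Michaelis-Menten; kcat = Vmax/total enzyme.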

[2] = system: SRPK1(ΔS); test: Steady-state kinetic phosphorylation assay, SRPK1; type: biochemical; conditions: for Km: substrate SRSF1, pH 7.4, 23° C
Method in brief: as §1

[3] = target: T1, SRPK1 (Homo sapiens, UniProt Q96SB4); test: Steady-state kinetic phosphorylation assay, SRPK1; type: biochemical
Method in brief: as §1

[4] = target: T1, SRPK1; test: Fluorescent Arg-Ser peptide binding, SRPK1; conditions: for fluorescence emission change: addition of SRPK1 (25, 50, 75 nM) to 10 nM peptide
[5] = system: SRPK1(ΔN); test: Fluorescent Arg-Ser peptide binding, SRPK1; conditions: removal of the N-terminus; both peptides
[6] = target: T1, SRPK1; type: biochemical; conditions: steady-state kinetic studies; data not shown
[7] = target: SRPK1 (SR-specific protein kinase 1), full-length wild type (UniProt Q96SB4); test: kinetic competition assay
[8] = target: SRPK1(ΔS), SRPK1 lacking the spacer insert domain (SID); test: kinetic competition assay
[9] = target: SRPK1(ΔN), SRPK1 lacking the full-length N-terminus; test: kinetic competition assay
[10] = system: SRPK1(ΔS); test: Single turnover phosphorylation, SRPK1; type: biochemical
[11] = target: T1, SRPK1; conditions: cited from earlier work
[12] = system: SRPK1(ΔN); test: Competition assay; type: biochemical; conditions: removal of the N-terminus; wt-SRSF1
Target sequence in this assay (Q96SB4 76-655 limits assumed, stated change not applied): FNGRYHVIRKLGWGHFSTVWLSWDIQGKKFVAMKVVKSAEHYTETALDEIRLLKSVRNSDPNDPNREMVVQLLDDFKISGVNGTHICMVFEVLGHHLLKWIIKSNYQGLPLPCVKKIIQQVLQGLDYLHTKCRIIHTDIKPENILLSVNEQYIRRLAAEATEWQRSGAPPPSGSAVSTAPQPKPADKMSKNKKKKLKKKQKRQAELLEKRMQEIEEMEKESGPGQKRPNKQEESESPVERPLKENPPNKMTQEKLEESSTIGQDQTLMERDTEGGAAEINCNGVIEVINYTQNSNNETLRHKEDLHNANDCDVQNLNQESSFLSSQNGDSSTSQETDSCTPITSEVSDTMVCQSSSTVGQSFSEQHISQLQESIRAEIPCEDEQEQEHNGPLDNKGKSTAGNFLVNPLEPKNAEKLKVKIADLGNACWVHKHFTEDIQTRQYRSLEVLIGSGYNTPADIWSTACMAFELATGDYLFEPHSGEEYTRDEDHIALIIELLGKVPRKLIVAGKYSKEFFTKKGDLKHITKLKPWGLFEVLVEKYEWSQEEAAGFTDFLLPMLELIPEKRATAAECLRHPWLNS

[13] = target: SRPK1(ΔS); test: Competition assay; type: biochemical; conditions: removal of the SID
[14] = target: T1, SRPK1; test: Single turnover phosphorylation, SRPK1; type: biochemical
[15] = target: T1, SRPK1; conditions: SRPK1 complex with SRSF1; ref [15]; [18]; cited from earlier work
[16] = SRPK1 2 μM, SRSF1 100 nM, ^32P-ATP start, double exponential fit
[17] = SRPK1 2 μM, SRSF1 100 nM, double exponential fit
[18] = wild-type kinase, single turnover

T1 sequence (Q96SB4 whole entry, species assumed): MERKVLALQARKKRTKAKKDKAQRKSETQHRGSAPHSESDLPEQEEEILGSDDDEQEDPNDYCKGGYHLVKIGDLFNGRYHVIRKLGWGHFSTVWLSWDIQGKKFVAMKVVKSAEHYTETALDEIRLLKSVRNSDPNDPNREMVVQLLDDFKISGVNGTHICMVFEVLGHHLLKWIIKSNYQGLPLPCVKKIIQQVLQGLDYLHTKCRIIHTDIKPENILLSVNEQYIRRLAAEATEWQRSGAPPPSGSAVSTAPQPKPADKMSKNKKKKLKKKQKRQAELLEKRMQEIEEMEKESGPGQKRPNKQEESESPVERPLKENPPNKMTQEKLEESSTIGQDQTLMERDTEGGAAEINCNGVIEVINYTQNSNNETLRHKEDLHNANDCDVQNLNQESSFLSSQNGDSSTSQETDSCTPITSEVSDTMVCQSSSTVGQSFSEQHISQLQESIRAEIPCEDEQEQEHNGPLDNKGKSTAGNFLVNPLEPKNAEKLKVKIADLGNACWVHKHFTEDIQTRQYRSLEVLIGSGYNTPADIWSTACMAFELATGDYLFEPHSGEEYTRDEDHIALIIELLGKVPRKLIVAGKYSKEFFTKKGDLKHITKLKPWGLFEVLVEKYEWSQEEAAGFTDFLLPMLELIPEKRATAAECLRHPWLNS
Chain of SRPK1(ΔN), SRPK1 lacking the full-length N-terminus (Q96SB4 71-655, stated change not applied): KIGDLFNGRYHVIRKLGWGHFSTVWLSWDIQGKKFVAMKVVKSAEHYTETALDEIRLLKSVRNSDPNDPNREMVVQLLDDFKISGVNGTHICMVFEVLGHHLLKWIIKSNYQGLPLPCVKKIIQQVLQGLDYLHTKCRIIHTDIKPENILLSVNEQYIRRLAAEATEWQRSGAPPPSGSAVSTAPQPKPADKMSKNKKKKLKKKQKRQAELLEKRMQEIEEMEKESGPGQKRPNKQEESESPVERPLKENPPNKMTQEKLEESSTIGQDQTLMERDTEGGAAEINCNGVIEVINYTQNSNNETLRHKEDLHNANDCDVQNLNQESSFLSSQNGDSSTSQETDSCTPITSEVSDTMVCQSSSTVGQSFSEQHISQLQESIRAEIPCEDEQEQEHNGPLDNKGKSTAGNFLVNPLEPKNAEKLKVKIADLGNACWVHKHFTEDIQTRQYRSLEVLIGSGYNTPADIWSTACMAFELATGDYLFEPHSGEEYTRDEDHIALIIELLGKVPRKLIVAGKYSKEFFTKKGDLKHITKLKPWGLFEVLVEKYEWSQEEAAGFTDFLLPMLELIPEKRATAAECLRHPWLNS
Chain of SRPK1 (SR-specific protein kinase 1), full-length wild type (Q96SB4 whole entry, the tested form may be a part): as the sequence (Q96SB4 whole entry, species assumed) above

Compound: Nc1ncnc2c1ncn2[C@@H]1O[C@H](COP(=O)(O)OP(=O)(O)OP(=O)(O)O)[C@@H](O)[C@H]1O [ATP, reference compound]
- increase of Km,ATP ([1]; N-terminal deletion versus SRPK1): 2-5 fold
- Km ([1]; read-out: Km,ATP (Km for ATP), SRPK1(ΔN)): 9 ± 2 µM
- increase of Km,ATP ([2]; SID deletion versus SRPK1): 2-5 fold
- Km ([2]; read-out: Km,ATP (Km for ATP), SRPK1(ΔS)): 28 ± 7 µM
- Km ([3]; read-out: Km,ATP (Km for ATP), substrate SRSF1, pH 7.4, 23° C): 5 ± 0.5 µM

Compound: N=C(N)NCCC[C@H](NC(=O)c1ccc2c(c1)C(=O)OC21c2ccc(O)cc2Oc2cc(O)ccc21)C(=O)N[C@@H](CO)C(=O)N[C@@H](CCCNC(=N)N)C(=O)N[C@@H](CO)C(=O)N[C@@H](CCCNC(=N)N)C(=O)N[C@@H](CO)C(=O)N[C@@H](CCCNC(=N)N)C(=O)N[C@@H](CO)C(=O)N[C@@H](CCCNC(=N)N)C(=O)N[C@@H](CO)C(=O)N[C@@H](CCCNC(=N)N)C(=O)N[C@@H](CO)C(=O)N[C@@H](CCCNC(=N)N)C(=O)N[C@@H](CO)C(=O)N[C@@H](CCCNC(=N)N)C(=O)N[C@@H](CO)C(=O)O [Fl-(RS)8] (5FAM-RSRSRSRSRSRSRSRS-OH; N-terminus and C-terminus assumed)
- fluorescence emission change [4]: increases in the fluorescence emission spectra

Compound: N=C(N)NCCC[C@H](NC(=O)c1ccc2c(c1)C(=O)OC21c2ccc(O)cc2Oc2cc(O)ccc21)C(=O)N[C@@H](CO)C(=O)N[C@@H](CCCNC(=N)N)C(=O)N[C@@H](CO)C(=O)N[C@@H](CCCNC(=N)N)C(=O)N[C@@H](CO)C(=O)N[C@@H](CCCNC(=N)N)C(=O)N[C@@H](CO)C(=O)N[C@@H](CCCNC(=N)N)C(=O)N[C@@H](CO)C(=O)N[C@@H](CCCNC(=N)N)C(=O)N[C@@H](CO)C(=O)N[C@@H](CCCNC(=N)N)C(=O)N[C@@H](CO)C(=O)N[C@@H](CCCNC(=N)N)C(=O)N[C@@H](CO)C(=O)N[C@@H](CCCNC(=N)N)C(=O)N[C@@H](CO)C(=O)N[C@@H](CCCNC(=N)N)C(=O)N[C@@H](CO)C(=O)N[C@@H](CCCNC(=N)N)C(=O)N[C@@H](CO)C(=O)N[C@@H](CCCNC(=N)N)C(=O)N[C@@H](CO)C(=O)N[C@@H](CCCNC(=N)N)C(=O)N[C@@H](CO)C(=O)N[C@@H](CCCNC(=N)N)C(=O)N[C@@H](CO)C(=O)N[C@@H](CCCNC(=N)N)C(=O)N[C@@H](CO)C(=O)N[C@@H](CCCNC(=N)N)C(=O)N[C@@H](CO)C(=O)O [Fl-(RS)16] (5FAM-RSRSRSRSRSRSRSRSRSRSRSRSRSRSRSRS-OH; N-terminus and C-terminus assumed)
- reduction of peptide binding affinity [5]: about 15 fold
- fluorescence emission change [4]: increases in the fluorescence emission spectra
- affinity of 32-residue peptide compared to the 16-residue peptide ([4]; in all cases (SRPK1, SRPK1(ΔN), SRPK1(ΔS))): either equivalent or a 2-fold greater affinity
- inhibition of SRSF1 phosphorylation [6]: competitively inhibits SRSF1 phosphorylation

Second part, led by results:

- Ki [7]: 150 nM
- Ki [8]: 140 nM
- Ki [9]: 830 nM
Compound: RS domain of SRSF1 (domain or fragment)

- decrease of SR protein binding affinity (KI) [12]: 2-3 fold
- effect of SID removal on KI / binding affinity [13]: no effect
- rate constant, fast phase [14, 16]: 6 min⁻¹
- rate constant, slow phase [14, 16]: 0.2 min⁻¹
- amplitude, fast phase [14, 17]: 12 sites
- amplitude, slow phase [14, 17]: 3 sites
- extent of phosphorylation ([14]; SRPK1, single turnover): approx. 15 sites
- time to completion of fast phase [14, 18]: 1 to 2 min
- time to completion of slower phase [14, 18]: 20 to 30 min
Compound: SRSF1: human alternative splicing factor or ASF/SF2; prototype SR protein, SRPK1 substrate
- increase of Km,SR ([1]; SRPK1(ΔN) versus SRPK1): 3 fold
- lowering of turnover (kcat) ([1]; SRPK1(ΔN) versus SRPK1): about 5 fold
- kcat ([1]; SRPK1(ΔN), 50 mM MOPS pH 7.4, 10 mM Mg^2+, 1 mg/mL BSA, ^32P-ATP, 23° C, Michaelis-Menten fit): 0.108 ± 0.015 s⁻¹
- enhancement of catalysis by N-terminus (kcat/Km,SR) ([1]; SRPK1 versus SRPK1(ΔN)): about 20 fold
- Km ([1]; read-out: Km,SR (Km for SRSF1), SRPK1(ΔN)): 0.63 ± 0.07 µM
- extent of phosphorylation [10]: approx 13 sites
- effect of insert (SID) on Km,SR ([2]; SRPK1(ΔS) versus SRPK1): no effect
- lowering of turnover (kcat) ([2]; SRPK1(ΔS) versus SRPK1): about 5 fold
- kcat ([2]; SRPK1(ΔS), 50 mM MOPS pH 7.4, 10 mM Mg^2+, 1 mg/mL BSA, ^32P-ATP, 23° C, Michaelis-Menten fit): 0.0733 ± 0.0067 s⁻¹
- enhancement of catalysis by insert (kcat/Km,SR) ([2]; SRPK1 versus SRPK1(ΔS)): about 5 fold
- Km ([2]; read-out: Km,SR (Km for SRSF1), SRPK1(ΔS)): 0.12 ± 0.02 µM
- kcat ([3]; 50 mM MOPS pH 7.4, 10 mM Mg^2+, 1 mg/mL BSA, ^32P-ATP, 23° C, Michaelis-Menten fit): 0.5 ± 0.033 s⁻¹
- Km ([3]; read-out: Km,SR (Km for SRSF1), substrate SRSF1, pH 7.4, 23° C): 0.12 ± 0.02 µM
- serines rapidly phosphorylated in RS1 ([11]; SRSF1, SRPK1, strict C-to-N-terminal direction, ref [7], [10]): 10-12 serines
- additional serines slowly modified in RS2 ([11]; SRSF1, SRPK1, shown previously, ref none printed in this sentence): about 3 serines
- Kd [15]: 20 to 50 nM
